# Measurements taken from ChEMBL document CHEMBL1795305, “Sorafenib derivatives induce apoptosis through inhibition of STAT3 independent of Raf” (Eur J Med Chem, 2011).
# Active and inactive are the calls of the source. The calls are words filed in the database; no cut-off is given here.
# Experiments:
# [1] = Cytotoxicity against human PLC/PRF/5 cells assessed as growth inhibition; type: functional, cell-based
# [2] = molecular target: Signal transducer and activator of transcription 3 (Homo sapiens) (UniProt P40763); assay: Inhibition of STAT3-mediated cyclin D1 protein expression in human PLC/PRF/5 cells at 5 to 10 uM after 24 hrs by Western blot analysis; type: cell-based
# In short: (§1)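 PLC5 cells in FBS-containing medium treated 24 h at 5 and 10 µM; whole-cell lysates immunoblotted for phospho-STAT3, total STAT3, cyclin D1 and survivin.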
# [3] = molecular target: Signal transducer and activator of transcription 3 (Homo sapiens) (UniProt P40763); assay: Inhibition of STAT3-mediated survivin expression in human PLC/PRF/5 cells at 5 to 10 uM after 24 hrs by Western blot analysis; type: cell-based; in short: as §1
# [4] = molecular target: RAF proto-oncogene serine/threonine-protein kinase (Homo sapiens) (UniProt P04049); assay: Inhibition of raf kinase in human PLC/PRF/5 cell lysate at 10 uM after 24 hrs
# [5] = molecular target: Signal transducer and activator of transcription 3 (Homo sapiens) (UniProt P40763); assay: Inhibition of IL6-induced STAT3 phosphorylation in human PLC/PRF/5 cells at 10 uM after 24 hrs by ELISA; type: cell-based
# In short: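 PLC5 cells pre-treated with IL-6 1 ng/mL, then exposed to compound at 10 µM for 24 h; lysates incubated on antibody-coated plate capturing phospho- and non-phospho-STAT3; phospho-STAT3 detected by absorbance at 450 nm; mean ± SD, N = 3.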
# PLC-PRF-5 [6] = assay: Induction of apoptosis in human PLC/PRF/5 at 5 to 10 uM by flow cytometry; type: functional
# In short: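 PLC5 cells treated 24 h at 5 and 10 µM; trypsinized, washed in PBS, stained with propidium iodide 30 min at 37 °C in the dark; apoptotic fraction read as sub-G1 population by flow cytometry; triplicate experiments.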
# PLC-PRF-5 [7] = assay: Induction of apoptosis in human PLC/PRF/5 cells assessed as DNA fragmentation at 5 to 10 uM by ELISA; type: functional, cell-based
# In short: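 PLC5 cells treated 24 h at 5 and 10 µM in culture; cell death quantified as DNA fragmentation by ELISA kit following manufacturer's standard protocol.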
# [8] = molecular target: RAF proto-oncogene serine/threonine-protein kinase (Homo sapiens) (UniProt P04049); details: 5 uM
# Signal transducer and activator of transcription 3 (Homo sapiens), sequence (P40763 whole entry): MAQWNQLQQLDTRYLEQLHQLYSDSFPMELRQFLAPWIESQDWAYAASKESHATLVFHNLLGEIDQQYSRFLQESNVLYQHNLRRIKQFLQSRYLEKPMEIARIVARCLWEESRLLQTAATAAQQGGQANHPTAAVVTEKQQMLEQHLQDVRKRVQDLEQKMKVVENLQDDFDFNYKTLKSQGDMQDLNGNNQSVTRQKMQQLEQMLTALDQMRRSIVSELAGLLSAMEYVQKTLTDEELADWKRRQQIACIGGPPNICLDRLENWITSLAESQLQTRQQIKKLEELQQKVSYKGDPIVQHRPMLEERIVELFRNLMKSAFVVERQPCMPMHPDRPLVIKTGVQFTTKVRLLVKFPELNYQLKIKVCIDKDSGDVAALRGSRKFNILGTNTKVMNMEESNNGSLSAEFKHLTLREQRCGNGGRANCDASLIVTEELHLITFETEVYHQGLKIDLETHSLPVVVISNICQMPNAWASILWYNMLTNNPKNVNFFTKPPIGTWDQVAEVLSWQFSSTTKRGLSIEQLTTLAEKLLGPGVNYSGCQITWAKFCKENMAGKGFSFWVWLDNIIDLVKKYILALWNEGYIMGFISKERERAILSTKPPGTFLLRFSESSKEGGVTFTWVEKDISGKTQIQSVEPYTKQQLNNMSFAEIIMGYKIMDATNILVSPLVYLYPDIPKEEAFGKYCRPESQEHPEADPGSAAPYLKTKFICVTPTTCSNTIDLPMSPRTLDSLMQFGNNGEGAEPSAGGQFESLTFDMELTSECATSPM
Compound,"IC50 ([1]; Homo sapiens, PLC-PRF-5) [µM]",other results
O=C(Nc1ccc(Oc2ccnc3c([N+](=O)[O-])cccc23)cc1)c1cc(C(F)(F)F)cc(C(F)(F)F)c1,> 40,
SC-1 [listing 1 of 2 here],,IC50 ([1]; plc-prf-5): 7.5 µM
CNC(=O)c1cc(Oc2ccc(NC(=O)c3cc(C(F)(F)F)ccc3F)cc2)ccn1,> 40,
CNC(=O)c1cc(Oc2ccc(NS(=O)(=O)c3ccc4ccccc4c3)cc2)ccn1,> 40,
O=[N+]([O-])c1cccc2c(Oc3ccc(NS(=O)(=O)c4ccc(C(F)(F)F)cc4Br)cc3)ccnc12,> 40,
O=C(Nc1ccc(Oc2ccnc3ccccc23)cc1)c1cc(C(F)(F)F)ccc1F,21.1,
CNC(=O)c1cc(Oc2ccc(NS(=O)(=O)c3ccc(C(C)(C)C)cc3)cc2)ccn1,> 40,
Nc1cccc2c(Oc3cccc(NC(=O)c4cc(C(F)(F)F)cc(C(F)(F)F)c4)c3)ccnc12,19,
CNC(=O)c1cc(Oc2ccc(NS(=O)(=O)c3ccc(C(F)(F)F)cc3Br)cc2)ccn1,> 40,
CNC(=O)c1cc(Oc2ccc(NC(=O)c3ccc(C(F)(F)F)cc3)cc2)ccn1,> 40,
O=S(=O)(Nc1ccc(Oc2ccnc3ccccc23)cc1)c1ccc(C(F)(F)F)cc1Br,> 40,
O=C(Nc1ccc(Oc2ccnc3ccccc23)cc1)c1cc(C(F)(F)F)cc(C(F)(F)F)c1,16,
CC(=O)Nc1cccc2c(Oc3cccc(NC(=O)c4cc(C(F)(F)F)cc(C(F)(F)F)c4)c3)ccnc12,10.8,
O=C(Nc1ccc(Oc2ccnc3c([N+](=O)[O-])cccc23)cc1)c1cc(C(F)(F)F)ccc1F,> 40,
CNC(=O)c1cc(Oc2ccc(NS(=O)(=O)c3ccc(F)cc3)cc2)ccn1,> 40,
Cc1cc(Oc2ccnc3c(N)cccc23)ccc1NC(=O)c1cc(C(F)(F)F)cc(C(F)(F)F)c1,25.4,
CNC(=O)c1cc(Oc2ccc(NS(=O)(=O)c3ccccc3)cc2)ccn1,> 40,
O=[N+]([O-])c1cc(C(F)(F)F)ccc1S(=O)(=O)Nc1ccc(Oc2ccnc3ccccc23)cc1,> 40,inhibition [2]: inactive; inhibition [3]: inactive
CC(=O)Nc1cccc2c(Oc3ccc(NC(=O)c4cc(C(F)(F)F)cc(C(F)(F)F)c4)c(C)c3)ccnc12,> 40,
CNC(=O)c1cc(Oc2ccc(NS(=O)(=O)c3ccccc3[N+](=O)[O-])cc2)ccn1,> 40,
SC-1 [listing 2 of 2 here],,inhibition [4]: inactive; inhibition [5]: Active; inhibition [2]: Active; inhibition [3]: Active; Activity (PLC-PRF-5 [6]): Active; Activity (PLC-PRF-5 [7]): Active
CNC(=O)c1cc(Oc2ccc(NS(=O)(=O)c3ccc([N+](=O)[O-])cc3)cc2)ccn1,> 40,
O=C(Nc1cccc(Oc2ccnc3c([N+](=O)[O-])cccc23)c1)c1cc(C(F)(F)F)cc(C(F)(F)F)c1,> 40,
O=[N+]([O-])c1cc(C(F)(F)F)ccc1S(=O)(=O)Nc1ccc(Oc2ccnc3c([N+](=O)[O-])cccc23)cc1,> 40,
CNC(=O)c1cc(Oc2ccc(NC(=O)c3cc(C(F)(F)F)cc(C(F)(F)F)c3)cc2)ccn1,> 40,
CNC(=O)c1cc(Oc2ccc(NC(=O)Nc3ccc(Cl)c(C(F)(F)F)c3)cc2)ccn1 [SORAFENIB],8.3,inhibition [8]: 50%
Cc1cc(Oc2ccnc3c([N+](=O)[O-])cccc23)ccc1NC(=O)c1cc(C(F)(F)F)cc(C(F)(F)F)c1,> 40,
